Laboratory results reported in ChEMBL document CHEMBL3407460, “Synthesis of novel thiazole-based 8,9-dihydro-7H-pyrimido[4,5-b][1,4]diazepines as potential antitumor and antifungal agents” (2015).

Legend:
Assay type in all cases: functional
[1] = test system: NCI-H460; assay: Antitumor activity against human NCI-H460 cells after 48 hrs by Sulforhodamine B assay; conditions: NCI-H460, 48 h
Procedure, shortened: (§1)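 NCI 60-cell-line screen. Secondary five-dose test at 100, 10, 1.0, 0.1 and 0.01 µM with continuous drug exposure for 48 h. Cell growth was estimated by sulforhodamine B protein staining. […] LC50 was also reported.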

[2] = test system: SK-MEL-5; assay: Antitumor activity against human SK-MEL-5 cells after 48 hrs by Sulforhodamine B assay; conditions: SK-MEL-5, 48 h; procedure, shortened: as §1
[3] = Antitumor activity against human COLO205 cells after 48 hrs by Sulforhodamine B assay; conditions: COLO 205, 48 h; procedure, shortened: as §1
[4] = test system: SNB-75; assay: Antitumor activity against human SNB75 cells after 48 hrs by Sulforhodamine B assay; conditions: SNB-75, 48 h; procedure, shortened: as §1
[5] = test system: SNB-19; assay: Antitumor activity against human SNB19 cells after 48 hrs by Sulforhodamine B assay; conditions: SNB-19, 48 h; procedure, shortened: as §1
[6] = Antitumor activity against human HCT116 cells after 48 hrs by Sulforhodamine B assay; conditions: HCT-116, 48 h; procedure, shortened: as §1
[7] = Antitumor activity against human UACC62 cells after 48 hrs by Sulforhodamine B assay; conditions: UACC-62, 48 h; procedure, shortened: as §1
[8] = Antitumor activity against human OVCAR3 cells after 48 hrs by Sulforhodamine B assay; conditions: OVCAR-3, 48 h; procedure, shortened: as §1
[9] = Antitumor activity against human Hs 578T cells after 48 hrs by Sulforhodamine B assay; procedure, shortened: as §1
[10] = test system: MCF7; assay: Antitumor activity against human MCF7 cells after 48 hrs by Sulforhodamine B assay; conditions: MCF7, 48 h; procedure, shortened: as §1
[11] = test system: NCI-H23; assay: Antitumor activity against human NCI-H23 cells after 48 hrs by Sulforhodamine B assay; conditions: NCI-H23, 48 h; procedure, shortened: as §1
[12] = test system: SR; assay: Antitumor activity against human SR cells after 48 hrs by Sulforhodamine B assay; procedure, shortened: as §1
[13] = test system: K562; assay: Antitumor activity against human K562 cells after 48 hrs by Sulforhodamine B assay; conditions: K562, 48 h; procedure, shortened: as §1
[14] = test system: T47D; assay: Antitumor activity against human T47D cells after 48 hrs by Sulforhodamine B assay; procedure, shortened: as §1
[15] = test system: MDA-MB-231; assay: Antitumor activity against human MDA-MB-231 cells after 48 hrs by Sulforhodamine B assay; conditions: MDA-MB-231, 48 h; procedure, shortened: as §1
[16] = test system: SW-620; assay: Antitumor activity against human SW620 cells after 48 hrs by Sulforhodamine B assay; conditions: SW-620, 48 h; procedure, shortened: as §1
[17] = test system: Malme-3M; assay: Antitumor activity against human MALME-3M cells after 48 hrs by Sulforhodamine B assay; procedure, shortened: as §1
[18] = test system: SK-MEL-2; assay: Antitumor activity against human SK-MEL-2 cells after 48 hrs by Sulforhodamine B assay; conditions: SK-MEL-2, 48 h; procedure, shortened: as §1
[19] = Antitumor activity against human MOLT4 cells after 48 hrs by Sulforhodamine B assay; conditions: MOLT-4, 48 h; procedure, shortened: as §1
[20] = test system: NCI-H226; assay: Antitumor activity against human NCI-H226 cells after 48 hrs by Sulforhodamine B assay; conditions: NCI-H226, 48 h; procedure, shortened: as §1
[21] = Antitumor activity against human OVCAR8 cells after 48 hrs by Sulforhodamine B assay; conditions: OVCAR-8, 48 h; procedure, shortened: as §1
[22] = Antitumor activity against human BT549 cells after 48 hrs by Sulforhodamine B assay; conditions: BT-549, 48 h; procedure, shortened: as §1
[23] = Antitumor activity against human HOP92 cells after 48 hrs by Sulforhodamine B assay; conditions: HOP-92, 48 h; procedure, shortened: as §1
[24] = test system: MDA-MB-435; assay: Antitumor activity against human MDA-MB-435 cells after 48 hrs by Sulforhodamine B assay; conditions: MDA-MB-435, 48 h; procedure, shortened: as §1
[25] = test system: M14; assay: Antitumor activity against human M14 cells after 48 hrs by Sulforhodamine B assay; conditions: M14, 48 h; procedure, shortened: as §1
[26] = Antitumor activity against human LOXIMVI cells after 48 hrs by Sulforhodamine B assay; conditions: LOX IMVI; procedure, shortened: as §1
[27] = test system: SK-MEL-28; assay: Antitumor activity against human SK-MEL-28 cells after 48 hrs by Sulforhodamine B assay; conditions: SK-MEL-28, 48 h; procedure, shortened: as §1
[28] = test system: HOP-62; assay: Antitumor activity against human HOP62 cells after 48 hrs by Sulforhodamine B assay; conditions: HOP-62, 48 h; procedure, shortened: as §1
[29] = test system: SF-268; assay: Antitumor activity against human SF268 cells after 48 hrs by Sulforhodamine B assay; conditions: SF-268, 48 h; procedure, shortened: as §1
[30] = test system: IGROV-1; assay: Antitumor activity against human IGROV1 cells after 48 hrs by Sulforhodamine B assay; conditions: IGROV-1, 48 h; procedure, shortened: as §1
[31] = Antitumor activity against human RPMI8226 cells after 48 hrs by Sulforhodamine B assay; conditions: RPMI-8226, 48 h; procedure, shortened: as §1
[32] = test system: KM12; assay: Antitumor activity against human KM12 cells after 48 hrs by Sulforhodamine B assay; conditions: KM12, 48 h; procedure, shortened: as §1
[33] = Antitumor activity against human NCI-ADR-RES cells after 48 hrs by Sulforhodamine B assay; procedure, shortened: as §1
[34] = Antitumor activity against human SF539 cells after 48 hrs by Sulforhodamine B assay; conditions: SF-539, 48 h; procedure, shortened: as §1
[35] = test system: HL-60(TB); assay: Antitumor activity against human HL-60(TB) cells after 48 hrs by Sulforhodamine B assay; conditions: HL-60, 48 h; procedure, shortened: as §1
[36] = test system: DU-145; assay: Antitumor activity against human DU145 cells after 48 hrs by Sulforhodamine B assay; conditions: DU-145, 48 h; procedure, shortened: as §1
[37] = Antitumor activity against human HCT15 cells after 48 hrs by Sulforhodamine B assay; conditions: HCT-15, 48 h; procedure, shortened: as §1
[38] = test system: MDA-MB-468; assay: Antitumor activity against human MDA-MB-468 cells after 48 hrs by Sulforhodamine B assay; conditions: MDA-MB-468, 48 h; procedure, shortened: as §1
[39] = test system: NCI-H522; assay: Antitumor activity against human NCI-H522 cells after 48 hrs by Sulforhodamine B assay; conditions: NCI-H522, 48 h; procedure, shortened: as §1
[40] = read-out: LC50 (the source's name)

Structure (SMILES): Nc1ncnc2c1N=C(c1ccc3c(c1)OCO3)CC(c1sc(Cl)nc1Cl)N2 (stereo not drawn)
- GI50 [1]: 3.99 µM
- LC50 [1]: > 100 µM
- GI50 [2]: 3.43 µM
- CC50 [2, 40]: 40.8 µM
- GI50 [3]: 3.48 µM
- CC50 [3, 40]: 45.6 µM
- GI50 [4]: 1.39 µM
- LC50 (concentration killing 50% of cells) [4]: 61.4 µM
- GI50 [5]: 4.83 µM
- LC50 [5]: > 100 µM
- GI50 [6]: 3.42 µM
- CC50 [6, 40]: 44.5 µM
- GI50 [7]: 2.17 µM
- LC50 [7]: 63.9 µM
- GI50 [8]: 3.94 µM
- CC50 [8, 40]: 66.8 µM
- GI50 [9]: 2.35 µM
- CC50 [9, 40]: > 100 µM
- GI50 [10]: 2.81 µM
- CC50 [10, 40]: > 100 µM
- GI50 [11]: 8.87 µM
- LC50 [11]: > 100 µM
- GI50 [12]: 1.9 µM
- CC50 [12, 40]: > 100 µM
- GI50 [13]: 0.54 µM
- CC50 [13, 40]: > 100 µM
- GI50 [14]: 5.36 µM
- CC50 [14, 40]: > 100 µM
- GI50 [15]: 5.81 µM
- LC50 (concentration killing 50% of cells) [15]: 55.7 µM
- GI50 [16]: 2.98 µM
- CC50 [16, 40]: > 100 µM
- GI50 [17]: 14.3 µM
- CC50 [17, 40]: 59.2 µM
- GI50 [18]: 5.19 µM
- LC50 [18]: 48.6 µM
- GI50 [19]: 5.91 µM
- LC50 [19]: > 100 µM
- GI50 [20]: 17.7 µM
- CC50 [20, 40]: > 100 µM
- GI50 [21]: 4.86 µM
- LC50 (concentration killing 50% of cells) [21]: > 100 µM
- GI50 [22]: 3.79 µM
- CC50 [22, 40]: 53.9 µM
- GI50 [23]: 4.25 µM
- CC50 [23, 40]: 77.5 µM
- GI50 [24]: 0.35 µM
- CC50 [24, 40]: 48.4 µM
- GI50 [25]: 2.01 µM
- CC50 [25, 40]: 44.6 µM
- GI50 [26]: 7.02 µM
- CC50 [26, 40]: 75.6 µM
- GI50 [27]: 7.63 µM
- LC50 [27]: 91.6 µM
- GI50 [28]: 5.32 µM
- LC50 (concentration giving 50% net cell kill) [28]: 62.6 µM
- GI50 [29]: 9.84 µM
- CC50 [29, 40]: 92.2 µM
- GI50 [30]: 10.4 µM
- CC50 [30, 40]: > 100 µM
- GI50 [31]: 4.66 µM
- LC50 (concentration causing 50% net cell kill) [31]: > 100 µM
- GI50 [32]: 3.93 µM
- CC50 [32, 40]: 73.6 µM
- GI50 [33]: 3.55 µM
- CC50 [33, 40]: > 100 µM
- GI50 [34]: 2.22 µM
- CC50 [34, 40]: 33.6 µM
- GI50 [35]: 36.1 µM
- CC50 [35, 40]: > 100 µM
- GI50 [36]: 8.45 µM
- CC50 [36, 40]: > 100 µM
- GI50 [37]: 1.07 µM
- CC50 [37, 40]: > 100 µM
- GI50 [38]: 1.65 µM
- LC50 [38]: > 100 µM
- GI50 [39]: 2.51 µM
- CC50 [39, 40]: 55.3 µM
